Source: article PMC3904496 (Cancer chemotherapy and pharmacology, 2012)
Read-outs that look alike come from different tables or passages of the source.

Legend:
[1] = Steady-state plasma pharmacokinetics, phase I trial; assay type: in vivo, human; conditions: for Mean peak plasma level: steady state; for AUC: po
Method in brief: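 Liposarcoma patients took oral test compound twice daily with food. On day 8 of cycle 1, EDTA blood was drawn predose and 0.5–8 h post-dose, iced, spun within 1 h and stored as plasma at ≤ –20 °C. Parent and active metabolite were extracted by protein precipitation/organic extraction (reserpine internal standard) and quantified by LC–MS/MS in positive-ion MRM. Non-compartmental Cmax/Tmax; linear/log trapezoidal AUC.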

liposarcoma [2] = conditions: cited from earlier work
HIV = conditions: cited from earlier work
liposarcoma [3] = experiment: Tumor response by RECIST in subjects with liposarcoma; assay type: in vivo, human
liposarcoma [4] = conditions: cited from earlier work; remark: listed apart in the source
SREBP-1 = conditions: in the absence of increased gene expression; cited from earlier work
liposarcoma xenograft = conditions: murine liposarcoma xenograft; cited from earlier work
[5] = RECIST, 20 subjects, all dose levels

Cc1c(O)cccc1C(=O)N[C@@H](CSc1ccccc1)[C@H](O)CN1C[C@H]2CCCC[C@H]2C[C@H]1C(=O)NC(C)(C)CO [M8]
time to peak plasma concentration ([1]; 3,000 mg nelfinavir twice daily): 4 to 6 h
time to peak plasma concentration ([1]; 4,250 mg nelfinavir twice daily): 2 h
anticancer activity relative to parent molecule (liposarcoma [2]): comparable to its parent molecule
activity in suppressing HIV replication relative to parent drug (HIV): as pharmacologically active as the parent drug

Cc1c(O)cccc1C(=O)N[C@@H](CSc1ccccc1)[C@H](O)CN1C[C@H]2CCCC[C@H]2C[C@H]1C(=O)NC(C)(C)C [nelfinavir]
Mean peak plasma level ([1]; Level 4, 3,000 mg twice daily oral, six subjects): 7.3 mg/L
Mean peak plasma level ([1]; Level 5, 4,250 mg twice daily oral, three subjects): 6.3 mg/L
Tmax ([1]; human, plasma, oral, 4250 mg twice daily): 2 h
AUC ([1]; human, plasma, 3000 mg twice daily): 60900 ng·h/mL
AUC ([1]; human, plasma, 4250 mg twice daily): 37700 ng·h/mL
subjects with CT partial response (PR) (liposarcoma [3]; [5]): 1
subjects with progressive disease at initial evaluation (liposarcoma [3]; [5]): 13
subjects with reduction in tumor size, but less than a PR (liposarcoma [3]; [5]): 1
clinical benefit (complete response, PR, plus SD) (liposarcoma [3]; of 20 subjects): 30%
subjects with clinical benefit (complete response, PR, plus SD) (liposarcoma [3]; of 20 subjects): 6
Acute toxicity count: Blood/bone marrow, Hemoglobin (Course 1, Grade 1): 3
Acute toxicity count: Blood/bone marrow, Leukocytes (total WBC) (Course 1, Grade 1): 2
Acute toxicity count: Blood/bone marrow, Other (Course 1, Grade 1): 1
Acute toxicity count: Blood/bone marrow, Platelets (Course 1, Grade 1): 1
Acute toxicity count: Cardiac arrhythmia ventricular arrhythmia (Course 1, Grade 1): 1
Acute toxicity count: Laboratory, Bicarbonate, serum-low (Course 1, Grade 1): 1
Acute toxicity count: Laboratory, Cholesterol, serum-high (Course 1, Grade 1): 2
Acute toxicity count: Laboratory, Glucose, serum-high (Course 1, Grade 1): 1
Acute toxicity count: Laboratory, Potassium, serum-low (Course 1, Grade 1): 2
Acute toxicity count: Laboratory, Triglyceride, serum-high (Course 1, Grade 1): 2
Acute toxicity count: Blood/bone marrow, Hemoglobin (Course 1, Grade 2): 1
Acute toxicity count: Blood/bone marrow, Lymphopenia (Course 1, Grade 2): 1
Acute toxicity count: Laboratory, Glucose, serum-high (Course 1, Grade 2): 1
Acute toxicity count: Laboratory, Lipase (Course 1, Grade 3): 1
Acute toxicity count: Blood/bone marrow, Hemoglobin (Subsequent courses, Grade 1): 2
Acute toxicity count: Blood/bone marrow, Lymphopenia (Subsequent courses, Grade 1): 1
Acute toxicity count: Blood/bone marrow, Platelets (Subsequent courses, Grade 1): 1
Acute toxicity count: Blood/bone marrow, Hemoglobin (Subsequent courses, Grade 2): 2
Acute toxicity count: Blood/bone marrow, Neutrophils (Subsequent courses, Grade 2): 1
Acute toxicity count: Blood/bone marrow, Leukocytes (total WBC) (human, in vivo): 1
Acute toxicity count: Constitutional, Fatigue (human, in vivo): 1
Acute toxicity count: Constitutional, Weight loss (human, in vivo): 1
Acute toxicity count: Dermatology/skin, Other (human, in vivo): 1
Acute toxicity count: Dermatology/skin, Rash/desquamation (human, in vivo): 1
Acute toxicity count: Gastrointestinal, Anorexia (human, in vivo): 1
Acute toxicity count: Gastrointestinal, Diarrhea (human, in vivo): 7
Acute toxicity count: Gastrointestinal, Nausea (human, in vivo): 1
Acute toxicity count: Gastrointestinal, Vomiting (human, in vivo): 1
Acute toxicity count: Laboratory, ALT, SGPT (human, in vivo): 1
Acute toxicity count: Laboratory, AST, SGOT (human, in vivo): 1
Acute toxicity count: Laboratory, Alkaline phosphatase (human, in vivo): 2
Acute toxicity count: Laboratory, Glucose, serum-high (human, in vivo): 3
Acute toxicity count: Laboratory, Potassium, serum-low (human, in vivo): 1
Acute toxicity count: Laboratory, Triglyceride, serum-high (human, in vivo): 2
Acute toxicity count: Neurology dizziness (human, in vivo): 1
Acute toxicity count: Pain (human, in vivo): 2
Acute toxicity count: Pulmonary dyspnea (human, in vivo): 1
Acute toxicity count: Pulmonary, Hypoxia (human, in vivo): 1
Acute toxicity count: Pulmonary, Other (human, in vivo): 1
Acute toxicity count: Constitutional, Fatigue (human, in vivo, 28 days): 1
Acute toxicity count: Dermatology/skin, Other (human, in vivo, 28 days): 1
Acute toxicity count: Dermatology/skin, Rash/desquamation (human, in vivo, 28 days): 1
Acute toxicity count: Gastrointestinal, Diarrhea (human, in vivo, 28 days): 2
Acute toxicity count: Gastrointestinal, Nausea (human, in vivo, 28 days): 2
Acute toxicity count: Gastrointestinal, Vomiting (human, in vivo, 28 days): 1
Acute toxicity count: Hemorrhage/bleeding (human, in vivo, 28 days): 1
Acute toxicity count: Hepatobiliary/pancreatitis (human, in vivo, 28 days): 1
Acute toxicity count: Laboratory, ALT, SGPT (human, in vivo, 28 days): 3
Acute toxicity count: Laboratory, AST, SGOT (human, in vivo, 28 days): 3
Acute toxicity count: Laboratory, Album, serum-low (human, in vivo, 28 days): 1
Acute toxicity count: Lymphatics/limb edema (human, in vivo, 28 days): 1
MTD (up to dose Level 5 (4,250 mg twice daily)): not reached
range where anticancer activity was demonstrated in vitro (liposarcoma [2]): 5 to 10 µM
potency rank among HIV PIs in clonogenic assays (liposarcoma [4]): most potent HIV PI identified
precursor SREBP-1 protein expression (SREBP-1): dose-dependent increase
effect on tumor growth (liposarcoma xenograft): inhibition of tumor growth
